Laboratory results reported in ChEMBL document CHEMBL3826928, “Incorporation of Phosphonate into Benzonaphthyridine Toll-like Receptor 7 Agonists for Adsorption to Aluminum Hydroxide” (J Med Chem, 2016).

What was measured:
[1] = Adsorption on alum in pH 6.5 histidine buffer assessed as compound adsorbed at 1 mg/ml incubated for 1 hr by LC-MS analysis relative to control; format: physicochemical; conditions: pH 6.5, 1 h
In short: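 Compound dissolved in endotoxin-free water, then combined with Alhydrogel alum suspension and 100 mM histidine pH 6.5 stock; final 1 mg/mL compound, 3 mg/mL alum in 10 mM histidine, gently agitated 1 h at room temperature. Aliquot centrifuged 13 000 rpm 10 min; supernatant analysed by LCMS against nonadsorbed reference to give unbound fraction, bound fraction derived indirectly.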

[2] = target: T1, Toll-like receptor 7 (Homo sapiens, UniProt Q9NYK1); experiment: Agonist activity at human TLR7 expressed in HEK293 cells incubated for 6 hrs by luciferase reporter gene assay; format: cell-based
T1 sequence (Q9NYK1 whole entry): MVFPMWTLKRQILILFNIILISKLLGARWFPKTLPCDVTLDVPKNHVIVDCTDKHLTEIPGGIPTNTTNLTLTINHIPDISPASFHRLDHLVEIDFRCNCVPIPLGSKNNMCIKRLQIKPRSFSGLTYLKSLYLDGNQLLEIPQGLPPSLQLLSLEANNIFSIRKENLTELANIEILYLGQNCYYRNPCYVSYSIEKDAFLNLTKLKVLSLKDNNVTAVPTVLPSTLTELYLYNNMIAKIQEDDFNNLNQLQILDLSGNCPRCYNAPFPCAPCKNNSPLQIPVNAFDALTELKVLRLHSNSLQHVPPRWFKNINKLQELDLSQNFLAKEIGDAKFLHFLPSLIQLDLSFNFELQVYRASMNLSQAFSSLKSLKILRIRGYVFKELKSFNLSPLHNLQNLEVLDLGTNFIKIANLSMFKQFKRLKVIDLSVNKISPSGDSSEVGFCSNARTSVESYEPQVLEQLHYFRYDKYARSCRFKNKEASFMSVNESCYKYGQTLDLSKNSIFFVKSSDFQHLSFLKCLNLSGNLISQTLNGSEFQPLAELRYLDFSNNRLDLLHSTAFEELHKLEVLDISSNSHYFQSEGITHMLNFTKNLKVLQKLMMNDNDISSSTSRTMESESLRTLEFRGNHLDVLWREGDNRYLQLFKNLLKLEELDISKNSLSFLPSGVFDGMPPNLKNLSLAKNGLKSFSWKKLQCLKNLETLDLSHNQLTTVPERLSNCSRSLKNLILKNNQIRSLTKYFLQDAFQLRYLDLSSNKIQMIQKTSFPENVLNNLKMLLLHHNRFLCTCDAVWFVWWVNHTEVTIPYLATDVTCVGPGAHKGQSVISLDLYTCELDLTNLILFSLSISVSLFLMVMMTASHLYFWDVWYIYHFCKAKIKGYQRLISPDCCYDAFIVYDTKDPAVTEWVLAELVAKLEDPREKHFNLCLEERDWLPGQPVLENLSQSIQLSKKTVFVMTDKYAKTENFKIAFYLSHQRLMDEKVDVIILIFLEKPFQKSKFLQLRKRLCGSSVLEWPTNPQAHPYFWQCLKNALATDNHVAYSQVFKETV
In short: (§1)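 HEK293 stably carrying NF-κB-firefly luciferase reporter plus human TLR7 (best resiquimod-responding clone), maintained under puromycin/blasticidin. 25 000 cells per well in DMEM with 3% FCS.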

[3] = Aqueous solubility of compound in pH 1.5 to 10 solution by potentiometric titration method; format: physicochemical; conditions: buffer
In short: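 About 2 mg solid titrated potentiometrically from pH 10 to pH 1.5 on Sirius T3 after pKa determination with MeOH cosolvent; intrinsic solubility calculated from pKa shift on precipitation (Noyes−Whitney), solubility−pH profile extrapolated by Henderson−Hasselbalch.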

[4] = test system: Muscle tissue; experiment: Drug level in Balb/c mouse muscle at 100 ug, im measured at 24 hrs post dose using alum bound compound formulation; format: ADME, organism-based; conditions: in vivo
In short: (§2)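 Female BALB/c mice (6−8 weeks, 3 per group) given 100 μg intramuscularly, with or without alum, 50 μL in each hind leg. Serum from retro-orbital bleeds at time points; protein precipitation, reverse-phase LC and ESI+ MRM mass spectrometry. Injected muscle drug level measured at 24 h.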

[5] = test system: Serum; experiment: Drug level in Balb/c mouse serum at 100 ug, im measured up to 24 hrs post dose using alum bound compound formulation; format: ADME, organism-based; conditions: in vivo; in short: as §2
[6] = target: T2, Toll-like receptor 7 (Homo sapiens) (UniProt Q9NYK1); experiment: Agonist activity at human TLR7 expressed in HEK293 cells incubated for 6 hrs by luciferase reporter gene assay relative to resiquimod; format: cell-based; in short: as §1
T2 sequence (whole entry): T1 sequence (Q9NYK1 whole entry)

[7] = target: T3, Toll-like receptor 8 (Homo sapiens) (UniProt Q9NR97); experiment: Agonist activity at human TLR8 expressed in HEK293 cells up to 30 uM incubated for 6 hrs by luciferase reporter gene assay relative to resiquimod; format: cell-based
T3 sequence (whole entry): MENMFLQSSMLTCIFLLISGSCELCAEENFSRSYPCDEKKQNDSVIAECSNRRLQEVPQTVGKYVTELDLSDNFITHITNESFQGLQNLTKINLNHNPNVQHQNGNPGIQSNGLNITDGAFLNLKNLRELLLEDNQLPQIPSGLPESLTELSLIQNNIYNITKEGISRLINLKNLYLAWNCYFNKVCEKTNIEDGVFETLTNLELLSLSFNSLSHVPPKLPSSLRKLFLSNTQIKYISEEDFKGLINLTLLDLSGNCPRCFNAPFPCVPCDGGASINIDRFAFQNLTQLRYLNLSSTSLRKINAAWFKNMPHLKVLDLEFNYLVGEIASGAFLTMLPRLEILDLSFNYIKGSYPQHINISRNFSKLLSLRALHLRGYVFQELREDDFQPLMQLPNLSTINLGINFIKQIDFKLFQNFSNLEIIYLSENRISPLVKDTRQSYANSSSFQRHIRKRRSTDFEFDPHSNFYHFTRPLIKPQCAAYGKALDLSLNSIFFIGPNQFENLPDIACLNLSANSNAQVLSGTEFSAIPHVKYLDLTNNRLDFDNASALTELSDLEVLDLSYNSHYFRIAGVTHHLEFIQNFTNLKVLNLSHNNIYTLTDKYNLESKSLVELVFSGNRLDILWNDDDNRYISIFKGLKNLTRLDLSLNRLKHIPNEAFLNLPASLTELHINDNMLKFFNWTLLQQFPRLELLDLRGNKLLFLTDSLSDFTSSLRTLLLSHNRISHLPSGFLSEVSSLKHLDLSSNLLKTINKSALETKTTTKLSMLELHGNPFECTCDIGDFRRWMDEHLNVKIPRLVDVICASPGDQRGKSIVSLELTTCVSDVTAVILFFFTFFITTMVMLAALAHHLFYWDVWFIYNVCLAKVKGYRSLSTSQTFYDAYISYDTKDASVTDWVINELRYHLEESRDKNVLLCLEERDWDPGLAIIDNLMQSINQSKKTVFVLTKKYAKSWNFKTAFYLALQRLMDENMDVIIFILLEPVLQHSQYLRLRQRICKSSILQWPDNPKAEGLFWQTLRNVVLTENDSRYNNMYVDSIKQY

[8] = test system: Muscle tissue; experiment: Drug level in Balb/c mouse muscle at 100 ug, im measured at 24 hrs post dose; format: ADME, organism-based; conditions: in vivo; in short: as §2
[9] = test system: Serum; experiment: Drug level in Balb/c mouse serum at 100 ug, im measured at 24 hrs post dose; format: ADME, organism-based; conditions: in vivo; in short: as §2
[10] = Aqueous solubility of compound in pH 6.5 to 7.2 solution incubated for 24 hrs by saturated shake flask method; format: physicochemical; conditions: buffer, pH 6.5, 24 h

SMILES | Activity [1] | EC50 [2] [nM] | solubility [3] | Drug uptake [4] | Drug uptake [5] | %max [6] [%] | Activity [7] [%] | Drug uptake [8] | Drug uptake [9] | solubility [10]
Cc1ccc2c(c1)nc(N)c1ncc(CCc3ccc(OCCOCCOCCC(F)(F)P(=O)(O)O)cc3C)cc12 | 98% | 1200 | soluble | Active | Not Active | 95 | < 5 | Not Active | Active | 
Cc1cc(OCCCC(F)(F)P(=O)(O)O)ccc1CCc1cnc2c(N)nc3cc(CCC(=O)O)ccc3c2c1 | 95% | 240 |  |  |  | 95 | < 5 |  |  | 
Cc1ccc2c(c1)nc(N)c1ncc(CCc3ccc(OCCCP(=O)(O)O)cc3C)cc12 | ND(Insoluble) | 230 |  |  |  |  | < 5 |  |  | Insoluble
Cc1cc(OCCOCCOCCP(=O)(O)O)ccc1CCc1cnc2c(N)nc3cc(CCC(=O)O)ccc3c2c1 | 97% | 350 | soluble |  |  | 110 | < 5 |  |  | 
Cc1cc(OCCOCCOCCC(F)(F)P(=O)(O)O)ccc1CCc1cnc2c(N)nc3cc(CCC(=O)O)ccc3c2c1 | 97% | 39 |  |  |  | 100 | < 5 |  |  | 
